Results from ChEMBL document CHEMBL4406821, “Novel dual inhibitors targeting CDK4 and VEGFR2 synergistically suppressed cancer progression and angiogenesis” (Eur J Med Chem, 2019).
Calls of active or inactive are those of the source. The calls are words filed in the database; no cut-off is given here.

Tests used:
HUVEC [1] = test: Antiproliferative activity against HUVEC cells assessed as reduction in cell viability measured upto 72 hrs by CCK8 assay; type: functional, cell-based; conditions: Homo sapiens
Procedure, shortened: (§1)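 HUVECs, 3×10³ cells/well, kept in 1640 medium with 10% FBS at 37°C and 5% CO₂. Cells were treated at 20 or 40 nM or vehicle, and viability was read by CCK-8 (absorbance 450 nm) at 0, 12, 24, 36, 48, 60 and 72 h. Five replicates per sample.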

[2] = target: Phosphatidylinositol 3-kinase C2 domain-containing subunit gamma (Homo sapiens) (UniProt O75747); test: Inhibition of recombinant human PI3KC2gamma (468 to 1203 residues) at 1 uM using phosphatidylinositol as substrate incubated for 40 mins in presence of [gamma-33P]-ATP by scintillation counting method relative to control
[3] = target: Vascular endothelial growth factor receptor 2 (Homo sapiens, UniProt P35968); test: Inhibition of VEGFR2 in HUVEC cells assessed as reduction in Akt phosphorylation at 20 to 40 nM incubated for 48 hrs by Western blot analysis; type: cell-based
Procedure, shortened: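 HUVECs were maintained in 1640 medium with 10% FBS. They were treated with graded concentrations for 48 h, PBS-washed and lysed in RIPA buffer. Immunoblots were probed for total and phospho VEGFR2, STAT3, Akt, Erk1 and Src, each at 1:1000. β-actin served as loading control.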

[4] = target: Rhodopsin kinase GRK7 (Homo sapiens) (UniProt Q8WTQ7); test: Inhibition of recombinant human full length GRK7 at 1 uM using casein as substrate incubated for 40 mins in presence of [gamma-33P]-ATP by scintillation counting method relative to control
Chain of Rhodopsin kinase GRK7 (Homo sapiens) (Q8WTQ7 whole entry): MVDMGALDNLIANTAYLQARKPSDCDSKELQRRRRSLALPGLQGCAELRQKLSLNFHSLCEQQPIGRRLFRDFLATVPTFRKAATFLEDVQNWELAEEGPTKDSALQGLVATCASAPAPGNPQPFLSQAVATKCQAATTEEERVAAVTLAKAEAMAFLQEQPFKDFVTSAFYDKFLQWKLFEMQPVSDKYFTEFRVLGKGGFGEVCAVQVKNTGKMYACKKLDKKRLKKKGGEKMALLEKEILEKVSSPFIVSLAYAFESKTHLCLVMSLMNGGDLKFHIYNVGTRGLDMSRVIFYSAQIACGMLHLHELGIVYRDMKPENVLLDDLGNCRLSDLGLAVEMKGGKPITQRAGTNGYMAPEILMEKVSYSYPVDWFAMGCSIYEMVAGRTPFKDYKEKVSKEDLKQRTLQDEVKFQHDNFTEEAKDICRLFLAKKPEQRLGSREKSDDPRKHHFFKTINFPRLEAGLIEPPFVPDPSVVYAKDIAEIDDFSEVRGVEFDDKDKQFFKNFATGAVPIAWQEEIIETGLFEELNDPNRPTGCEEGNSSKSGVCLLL

[5] = target: Serine/threonine-protein kinase PAK 3 (Homo sapiens) (UniProt O75914); test: Inhibition of recombinant human full length PAK3 at 1 uM using RRRLSFAEPG as substrate incubated for 40 mins in presence of [gamma-33P]-ATP by scintillation counting method relative to control
Chain of Serine/threonine-protein kinase PAK 3 (Homo sapiens) (O75914 whole entry, looked up): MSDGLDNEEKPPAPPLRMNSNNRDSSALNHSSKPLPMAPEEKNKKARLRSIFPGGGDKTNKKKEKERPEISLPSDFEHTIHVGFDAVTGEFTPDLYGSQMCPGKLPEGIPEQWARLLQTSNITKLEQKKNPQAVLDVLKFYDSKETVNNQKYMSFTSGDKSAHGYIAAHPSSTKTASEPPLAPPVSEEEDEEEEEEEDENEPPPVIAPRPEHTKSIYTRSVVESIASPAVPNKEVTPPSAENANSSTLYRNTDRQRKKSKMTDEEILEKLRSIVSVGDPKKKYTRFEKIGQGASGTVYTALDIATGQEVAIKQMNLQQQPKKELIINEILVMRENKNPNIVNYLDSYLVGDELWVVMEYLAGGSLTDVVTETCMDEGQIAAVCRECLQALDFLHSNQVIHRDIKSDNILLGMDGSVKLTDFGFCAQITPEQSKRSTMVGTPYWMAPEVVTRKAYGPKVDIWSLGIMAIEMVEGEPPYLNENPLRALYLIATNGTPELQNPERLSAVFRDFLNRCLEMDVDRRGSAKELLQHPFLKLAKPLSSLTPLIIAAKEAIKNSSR
Procedure, shortened: (§2)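 Tested at a single 1 uM in an outsourced commercial kinase-profiling panel, read as percent inhibition. Each value is the mean of two independent experiments.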

[6] = target: Ephrin type-A receptor 7 (Homo sapiens) (UniProt Q15375); test: Inhibition of recombinant human EPhA7 (613 to 909 residues) at 1 uM using KTFCGTPEYLAPEVRREPRILSEEEQEMFRDFDYIADWC as substrate incubated for 40 mins in presence of [gamma-33P]-ATP by scintillation counting method relative to control
[7] = target: Insulin receptor (Homo sapiens) (UniProt P06213); test: Inhibition of recombinant activated human IR (1005 to 1310 residues) at 1 uM using KKKSPGEYVNIEFG as substrate incubated for 40 mins in presence of [gamma-33P]-ATP by scintillation counting method relative to control
Chain of Insulin receptor (Homo sapiens) (P06213 28-758 limits assumed): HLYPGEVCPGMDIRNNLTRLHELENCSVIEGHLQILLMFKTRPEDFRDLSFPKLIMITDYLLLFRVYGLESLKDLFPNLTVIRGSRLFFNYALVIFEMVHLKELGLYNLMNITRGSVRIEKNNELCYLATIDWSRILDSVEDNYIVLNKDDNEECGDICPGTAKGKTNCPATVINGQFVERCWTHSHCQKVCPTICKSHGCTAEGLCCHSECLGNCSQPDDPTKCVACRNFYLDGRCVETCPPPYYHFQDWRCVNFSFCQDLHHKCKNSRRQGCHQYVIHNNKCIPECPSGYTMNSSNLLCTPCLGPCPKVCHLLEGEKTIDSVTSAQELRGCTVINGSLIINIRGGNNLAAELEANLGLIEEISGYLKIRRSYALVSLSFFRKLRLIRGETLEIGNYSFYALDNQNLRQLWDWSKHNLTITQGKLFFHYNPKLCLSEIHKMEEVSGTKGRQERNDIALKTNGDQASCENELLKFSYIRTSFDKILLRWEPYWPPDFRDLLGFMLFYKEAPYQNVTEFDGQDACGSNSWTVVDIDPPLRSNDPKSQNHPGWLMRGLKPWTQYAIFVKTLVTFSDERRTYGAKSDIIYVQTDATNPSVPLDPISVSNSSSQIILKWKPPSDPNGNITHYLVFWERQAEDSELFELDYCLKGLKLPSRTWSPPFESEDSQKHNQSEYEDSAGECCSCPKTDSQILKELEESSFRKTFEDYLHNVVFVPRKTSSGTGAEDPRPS
Chain of Insulin receptor (Homo sapiens) (P06213 763-1382 limits assumed): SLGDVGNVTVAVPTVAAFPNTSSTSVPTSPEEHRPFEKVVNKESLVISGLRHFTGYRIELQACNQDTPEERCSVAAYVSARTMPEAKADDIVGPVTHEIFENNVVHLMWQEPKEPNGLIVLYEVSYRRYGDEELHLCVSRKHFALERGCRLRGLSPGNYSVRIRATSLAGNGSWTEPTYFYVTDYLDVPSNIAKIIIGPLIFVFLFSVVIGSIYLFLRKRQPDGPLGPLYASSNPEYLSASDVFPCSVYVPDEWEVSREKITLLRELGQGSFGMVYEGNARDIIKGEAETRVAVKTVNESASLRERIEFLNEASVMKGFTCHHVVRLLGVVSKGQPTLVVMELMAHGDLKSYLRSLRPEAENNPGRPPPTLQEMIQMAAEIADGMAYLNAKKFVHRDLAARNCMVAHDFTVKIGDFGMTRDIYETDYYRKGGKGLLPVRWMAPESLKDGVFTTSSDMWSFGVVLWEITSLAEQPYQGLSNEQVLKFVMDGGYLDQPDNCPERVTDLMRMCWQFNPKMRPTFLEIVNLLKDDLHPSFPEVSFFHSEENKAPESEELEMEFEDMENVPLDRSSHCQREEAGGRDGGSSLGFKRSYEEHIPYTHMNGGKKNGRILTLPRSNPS
Procedure, shortened: (§3)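 Kinase panel profiling at 1 μM performed by Eurofins KinaseProfiler; percent inhibition reported as mean of two independent experiments.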

[8] = target: Tyrosine-protein kinase Srms (Homo sapiens) (UniProt Q9H3Y6); test: Inhibition of recombinant human SRMS at 1 uM incubated for 40 mins in presence of [gamma-33P]-ATP by scintillation counting method relative to control
[9] = target: SRSF protein kinase 1 (Homo sapiens) (UniProt Q96SB4); test: Inhibition of recombinant human SRPK1 (2 to end residues) at 1 uM using RSRSRSRSRSRSRSR as substrate incubated for 40 mins in presence of [gamma-33P]-ATP by scintillation counting method relative to control
Chain of SRSF protein kinase 1 (Homo sapiens) (Q96SB4 whole entry): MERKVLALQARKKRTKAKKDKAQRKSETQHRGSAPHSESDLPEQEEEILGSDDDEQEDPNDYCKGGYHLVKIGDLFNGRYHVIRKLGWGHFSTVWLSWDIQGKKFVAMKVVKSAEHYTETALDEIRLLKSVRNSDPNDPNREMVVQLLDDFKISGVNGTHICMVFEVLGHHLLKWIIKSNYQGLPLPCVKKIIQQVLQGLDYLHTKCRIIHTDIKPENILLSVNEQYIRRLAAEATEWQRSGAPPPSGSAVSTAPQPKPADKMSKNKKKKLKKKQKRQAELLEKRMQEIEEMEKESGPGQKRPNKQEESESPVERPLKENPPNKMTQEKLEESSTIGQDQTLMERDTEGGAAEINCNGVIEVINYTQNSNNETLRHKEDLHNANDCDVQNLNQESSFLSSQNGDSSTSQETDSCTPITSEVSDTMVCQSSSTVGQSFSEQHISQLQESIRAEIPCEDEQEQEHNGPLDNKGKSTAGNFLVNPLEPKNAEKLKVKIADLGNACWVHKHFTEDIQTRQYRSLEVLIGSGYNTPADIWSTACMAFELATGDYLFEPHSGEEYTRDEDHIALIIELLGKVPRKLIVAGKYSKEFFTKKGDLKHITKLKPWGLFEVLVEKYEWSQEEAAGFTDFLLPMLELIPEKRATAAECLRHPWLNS

[10] = Toxicity in NOD/SCID BALB/c mouse xenografted with human SiHa cells assessed as effect on blood parameter by measuring MPV at 40 mg/kg, po administered once two days for 4 times by hematology analyzer; type: organism-based; conditions: in vivo
[11] = target: Tyrosine-protein kinase FRK (Homo sapiens) (UniProt P42685); test: Inhibition of recombinant human PTK5 (218 to end residues) at 1 uM using GGEEEEYFELVKKKK as substrate incubated for 40 mins in presence of [gamma-33P]-ATP by scintillation counting method relative to control
Chain of Tyrosine-protein kinase FRK (Homo sapiens) (P42685 whole entry): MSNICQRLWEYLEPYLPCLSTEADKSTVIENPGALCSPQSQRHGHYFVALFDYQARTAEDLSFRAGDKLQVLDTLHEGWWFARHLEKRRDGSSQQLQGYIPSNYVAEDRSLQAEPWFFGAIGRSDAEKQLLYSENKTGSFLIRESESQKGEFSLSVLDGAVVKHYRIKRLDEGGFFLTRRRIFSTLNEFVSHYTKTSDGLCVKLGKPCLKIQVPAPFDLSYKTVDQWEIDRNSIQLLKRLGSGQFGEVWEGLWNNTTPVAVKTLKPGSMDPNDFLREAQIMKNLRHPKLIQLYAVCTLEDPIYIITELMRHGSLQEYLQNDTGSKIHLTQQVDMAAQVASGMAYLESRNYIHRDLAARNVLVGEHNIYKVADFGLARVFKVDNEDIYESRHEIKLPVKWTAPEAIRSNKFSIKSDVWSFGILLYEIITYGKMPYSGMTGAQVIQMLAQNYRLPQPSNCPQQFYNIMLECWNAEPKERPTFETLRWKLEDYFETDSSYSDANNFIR

[12] = target: TGF-beta receptor type-1 (Homo sapiens) (UniProt P36897); test: Inhibition of recombinant human TGFBR1 (200 to end residues) at 1 uM using casein as substrate incubated for 40 mins in presence of [gamma-33P]-ATP by scintillation counting method relative to control
[13] = Toxicity in NOD/SCID BALB/c mouse xenografted with human SiHa cells assessed as effect on blood parameter by measuring WBC content at 40 mg/kg, po administered once two days for 4 times by hematology analyzer; type: organism-based; conditions: in vivo
T47D = test: Induction of cell cycle arrest in human T47D cells assessed as decrease in cell accumulation in S phase at 20 to 40 nM incubated for 36 hrs by propidium iodide staining based flow cytometry; type: functional
Procedure, shortened: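 Cells were treated with graded concentrations for 36 h, then fixed overnight in 70% ice-cold ethanol at 4°C and resuspended in PBS. Staining used 50 µg/ml PI plus 5 µg/ml RNase at 37°C for 30 min. DNA content was analysed by FACS to give G0/G1, S and G2/M fractions.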

[14] = target: Mitogen-activated protein kinase 1 (Homo sapiens) (UniProt P28482); test: Inhibition of recombinant human full length MAPK2 at 1 uM using myelin basic protein as substrate incubated for 40 mins in presence of [gamma-33P]-ATP by scintillation counting method relative to control; procedure, shortened: as §2
Chain of Mitogen-activated protein kinase 1 (Homo sapiens) (P28482 whole entry): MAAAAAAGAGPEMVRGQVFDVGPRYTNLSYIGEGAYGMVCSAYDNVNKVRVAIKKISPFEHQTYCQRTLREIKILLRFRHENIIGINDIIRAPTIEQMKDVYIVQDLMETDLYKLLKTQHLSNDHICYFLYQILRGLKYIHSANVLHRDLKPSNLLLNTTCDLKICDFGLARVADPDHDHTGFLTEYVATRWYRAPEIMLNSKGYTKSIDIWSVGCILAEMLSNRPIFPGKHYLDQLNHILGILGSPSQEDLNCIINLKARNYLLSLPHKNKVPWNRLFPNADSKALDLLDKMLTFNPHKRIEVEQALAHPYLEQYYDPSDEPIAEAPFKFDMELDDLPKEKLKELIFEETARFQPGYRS

[15] = target: Casein kinase II subunit alpha (Homo sapiens) (UniProt P68400); test: Inhibition of recombinant full length human CK2alpha1 at 1 uM using RRRDDDSDDD as substrate incubated for 40 mins in presence of [gamma-33P]-ATP by scintillation counting method relative to control; procedure, shortened: as §3
Chain of Casein kinase II subunit alpha (Homo sapiens) (P68400 whole entry, looked up): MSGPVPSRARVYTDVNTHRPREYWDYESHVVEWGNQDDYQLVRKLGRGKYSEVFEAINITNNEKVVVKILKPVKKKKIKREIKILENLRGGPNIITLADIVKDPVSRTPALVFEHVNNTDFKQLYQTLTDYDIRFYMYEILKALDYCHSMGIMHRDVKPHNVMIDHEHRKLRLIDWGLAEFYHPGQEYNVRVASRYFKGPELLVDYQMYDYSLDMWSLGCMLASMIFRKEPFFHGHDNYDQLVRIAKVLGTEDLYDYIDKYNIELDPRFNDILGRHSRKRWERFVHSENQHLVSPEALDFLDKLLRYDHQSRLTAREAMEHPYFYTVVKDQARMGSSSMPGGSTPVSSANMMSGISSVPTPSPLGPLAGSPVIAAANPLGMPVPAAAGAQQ

HUVEC [16] = test: Antiproliferative activity against HUVEC cells assessed as reduction in cell viability at 20 to 40 nM by CCK8 assay; type: functional, cell-based; conditions: Homo sapiens, TDE = time-dependent effect; procedure, shortened: as §1
[17] = target: Macrophage colony-stimulating factor 1 receptor (Homo sapiens) (UniProt P07333); test: Inhibition of recombinant human FMS (538 to end residues) at 1 uM using KKKSPGEYVNIEF as substrate incubated for 40 mins in presence of [gamma-33P]-ATP by scintillation counting method relative to control
[18] = target: Tyrosine-protein kinase Fyn (Homo sapiens) (UniProt P06241); test: Inhibition of recombinant full length human FYN at 1 uM using KVEKIGEGTYGVVYK as substrate incubated for 40 mins in presence of [gamma-33P]-ATP by scintillation counting method relative to control; procedure, shortened: as §3
[19] = target: Serine/threonine-protein kinase PLK3 (Homo sapiens) (UniProt Q9H4B4); test: Inhibition of recombinant human PLK3 (19 to 301 residues) at 1 uM using casein as substrate incubated for 40 mins in presence of [gamma-33P]-ATP by scintillation counting method relative to control
[20] = target: Protein kinase C iota type (Homo sapiens) (UniProt P41743); test: Inhibition of recombinant human full length PKCiota at 1 uM using ERMRPRKRQGSVRRRV as substrate incubated for 40 mins in presence of [gamma-33P]-ATP by scintillation counting method relative to control
Chain of Protein kinase C iota type (Homo sapiens) (P41743 whole entry): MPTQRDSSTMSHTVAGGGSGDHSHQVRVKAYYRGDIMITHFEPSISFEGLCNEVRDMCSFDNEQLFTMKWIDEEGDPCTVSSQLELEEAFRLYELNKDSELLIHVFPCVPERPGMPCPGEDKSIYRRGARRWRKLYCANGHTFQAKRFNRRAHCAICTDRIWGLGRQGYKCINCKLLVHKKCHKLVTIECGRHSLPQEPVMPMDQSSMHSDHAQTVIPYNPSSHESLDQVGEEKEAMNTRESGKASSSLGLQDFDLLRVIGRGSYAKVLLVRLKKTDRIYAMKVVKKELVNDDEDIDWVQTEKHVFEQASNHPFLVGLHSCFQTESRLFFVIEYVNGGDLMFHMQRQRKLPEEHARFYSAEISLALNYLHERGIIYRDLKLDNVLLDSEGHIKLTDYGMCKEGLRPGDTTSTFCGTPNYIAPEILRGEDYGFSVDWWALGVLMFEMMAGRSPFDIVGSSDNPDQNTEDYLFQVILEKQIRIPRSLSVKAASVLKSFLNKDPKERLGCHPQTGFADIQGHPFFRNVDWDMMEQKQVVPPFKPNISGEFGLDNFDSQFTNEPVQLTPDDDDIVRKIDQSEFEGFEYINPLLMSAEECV

For `Cc1ccc(NC(=O)C2(C(=O)Nc3ccc(Nc4ncc(F)c(-c5cc(F)c6nc(C)n(C(C)C)c6c5)n4)cc3)CC2)cc1`, the inhibition (HUVEC [1]) was “Dose-dependent effect”, the inhibition [2] was 38% and the inhibition [3] was “Active”. For the same molecule, the inhibition [4] was 8%, the inhibition [5] was 0% and the inhibition [6] was 81%. For the same molecule, the inhibition [7] was 27%, the inhibition [8] was 4% and the inhibition [9] was 21%. For the same molecule, the Activity [10] was “Non-Toxic”, the inhibition [11] was 10% and the inhibition [12] was 6%. For the same molecule, the Activity [13] was “Non-Toxic”, the Activity (T47D) was “Active” and the inhibition [14] was 0%. For the same molecule, the inhibition [15] was 36%, the inhibition (HUVEC [16]) was “Tde” and the inhibition [17] was 64%. The inhibition [18] was 32%, the inhibition [19] was 36% and the inhibition [20] was 5%.
